Measurements reported in ChEMBL document CHEMBL3098111, “Discovery of 2,5-diarylnicotinamides as selective orexin-2 receptor antagonists (2-SORAs)” (Bioorg Med Chem Lett, 2013).
Active and inactive are the calls of the source. No cut-off for these calls is given here.

Key:
[1] = biological target: Glutamate NMDA receptor (Rattus norvegicus) (UniProt P35439+Q00959+Q00960+Q00961+Q62645+Q8VHN2+Q9R1M7); assay: Inhibition of rat NMDA receptor phencyclidine binding site at 10 uM relative to control; format: protein-complex assay
[2] = biological target: C-C chemokine receptor type 1 (Homo sapiens) (UniProt P32246); assay: Inhibition of human CCR1 at 10 uM relative to control
[3] = biological target: 5-hydroxytryptamine receptor 3A (Homo sapiens) (UniProt P46098); assay: Inhibition of human 5-HT3 receptor at 10 uM relative to control
[4] = biological target: Beta-2 adrenergic receptor (Homo sapiens) (UniProt P07550); assay: Inhibition of human beta2 adrenergic receptor at 10 uM relative to control
[5] = species on record: Oryctolagus cuniculus; assay: Inhibition of rabbit monoamine transporter at 10 nM relative to control
[6] = biological target: Platelet-activating factor receptor (Homo sapiens) (UniProt P25105); assay: Inhibition of human PAF receptor at 10 uM relative to control
[7] = biological target: GABA-A receptor; alpha-5/beta-3/gamma-2 (Homo sapiens) (UniProt P18507+P28472+P31644); assay: Inhibition of human GABA alpha5beta3gamma2 receptor at 10 uM relative to control; format: protein-complex assay
[8] = biological target: Prostaglandin F2-alpha receptor (Homo sapiens) (UniProt P43088); assay: Inhibition of human prostanoid FP receptor at 10 uM relative to control
[9] = biological target: B2 bradykinin receptor (Homo sapiens) (UniProt P30411); assay: Inhibition of human bradykinin B2 receptor at 10 uM relative to control
[10] = biological target: C-X-C chemokine receptor type 2 (Homo sapiens) (UniProt P25025); assay: Inhibition of human CXCR2 at 10 uM relative to control
[11] = system: Rattus norvegicus; assay: Antiinsomnic activity in rat EEG model assessed as decrease in active wake time at 15 mg/kg, po; format: functional, organism-based; parameters: dose 15 mg/kg
Procedure, shortened: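 Rats with EEG telemetry given 15 mg/kg orally during their active period, vehicle 20% Vitamin E TPGS in water. Sleep architecture (active wake, light sleep, delta and REM sleep) scored from EEG.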

[12] = biological target: Muscarinic acetylcholine receptor M4 (Homo sapiens) (UniProt P08173); assay: Inhibition of human muscarinic M4 receptor at 10 uM relative to control
[13] = species on record: Homo sapiens; assay: Inhibition of human nicotinic acetylcholine receptor at 10 uM relative to control

Sequence of 5-hydroxytryptamine receptor 3A (Homo sapiens) (P46098 whole entry): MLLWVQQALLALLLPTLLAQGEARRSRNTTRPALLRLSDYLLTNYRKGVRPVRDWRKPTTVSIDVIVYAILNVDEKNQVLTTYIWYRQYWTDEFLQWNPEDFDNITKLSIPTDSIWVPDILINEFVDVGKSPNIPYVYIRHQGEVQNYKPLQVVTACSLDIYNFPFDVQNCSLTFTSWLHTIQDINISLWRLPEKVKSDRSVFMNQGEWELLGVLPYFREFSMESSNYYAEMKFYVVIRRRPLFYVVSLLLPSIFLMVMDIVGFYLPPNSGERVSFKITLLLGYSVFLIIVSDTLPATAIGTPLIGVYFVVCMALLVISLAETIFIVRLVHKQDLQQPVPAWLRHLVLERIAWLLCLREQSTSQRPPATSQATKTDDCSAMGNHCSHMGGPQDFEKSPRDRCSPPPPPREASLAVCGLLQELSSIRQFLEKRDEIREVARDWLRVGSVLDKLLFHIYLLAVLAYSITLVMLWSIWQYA
Sequence of Beta-2 adrenergic receptor (Homo sapiens) (P07550 whole entry, looked up): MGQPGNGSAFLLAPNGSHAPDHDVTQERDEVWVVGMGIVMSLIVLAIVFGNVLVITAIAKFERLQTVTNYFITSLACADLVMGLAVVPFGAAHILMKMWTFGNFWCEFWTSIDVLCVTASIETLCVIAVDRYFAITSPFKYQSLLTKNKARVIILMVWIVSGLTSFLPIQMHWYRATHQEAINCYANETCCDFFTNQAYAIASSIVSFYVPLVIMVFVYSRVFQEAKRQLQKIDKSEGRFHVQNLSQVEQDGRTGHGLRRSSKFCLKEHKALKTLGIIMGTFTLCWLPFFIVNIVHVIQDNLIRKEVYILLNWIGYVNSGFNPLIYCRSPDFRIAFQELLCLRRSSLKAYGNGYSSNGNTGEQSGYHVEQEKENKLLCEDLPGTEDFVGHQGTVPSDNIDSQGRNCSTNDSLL
Sequence of C-X-C chemokine receptor type 2 (Homo sapiens) (P25025 whole entry): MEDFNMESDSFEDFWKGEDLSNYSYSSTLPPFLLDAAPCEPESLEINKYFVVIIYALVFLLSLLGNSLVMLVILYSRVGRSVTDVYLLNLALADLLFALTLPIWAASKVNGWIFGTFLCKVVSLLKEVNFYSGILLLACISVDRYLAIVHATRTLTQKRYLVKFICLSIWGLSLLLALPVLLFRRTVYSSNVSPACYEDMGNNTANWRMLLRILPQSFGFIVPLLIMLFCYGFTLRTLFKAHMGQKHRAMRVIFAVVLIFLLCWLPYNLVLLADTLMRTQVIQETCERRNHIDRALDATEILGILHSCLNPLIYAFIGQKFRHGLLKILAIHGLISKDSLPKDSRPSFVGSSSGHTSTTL
Sequence of Prostaglandin F2-alpha receptor (Homo sapiens) (P43088 whole entry): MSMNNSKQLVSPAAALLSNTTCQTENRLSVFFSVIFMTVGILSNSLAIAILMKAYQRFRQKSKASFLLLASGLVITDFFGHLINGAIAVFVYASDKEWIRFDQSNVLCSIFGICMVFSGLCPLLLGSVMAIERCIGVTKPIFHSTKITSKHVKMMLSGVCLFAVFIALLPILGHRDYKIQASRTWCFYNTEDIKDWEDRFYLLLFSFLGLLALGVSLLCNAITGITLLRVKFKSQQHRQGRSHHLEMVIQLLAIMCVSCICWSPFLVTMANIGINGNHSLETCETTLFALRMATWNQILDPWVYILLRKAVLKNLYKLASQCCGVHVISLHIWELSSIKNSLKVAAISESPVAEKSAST
Sequence of Muscarinic acetylcholine receptor M4 (Homo sapiens) (P08173 whole entry): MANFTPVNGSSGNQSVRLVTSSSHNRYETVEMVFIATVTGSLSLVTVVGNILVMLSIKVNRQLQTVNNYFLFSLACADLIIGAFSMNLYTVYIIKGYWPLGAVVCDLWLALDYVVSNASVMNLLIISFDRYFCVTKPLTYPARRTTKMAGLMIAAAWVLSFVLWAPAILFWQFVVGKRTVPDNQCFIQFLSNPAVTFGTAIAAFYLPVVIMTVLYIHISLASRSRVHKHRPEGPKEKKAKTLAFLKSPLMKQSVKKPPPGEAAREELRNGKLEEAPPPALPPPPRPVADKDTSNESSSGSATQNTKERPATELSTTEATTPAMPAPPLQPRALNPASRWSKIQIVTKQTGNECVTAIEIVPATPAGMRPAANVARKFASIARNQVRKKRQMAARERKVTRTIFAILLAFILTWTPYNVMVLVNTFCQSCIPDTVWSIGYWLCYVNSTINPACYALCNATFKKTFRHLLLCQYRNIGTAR
Sequence of Platelet-activating factor receptor (Homo sapiens) (P25105 whole entry): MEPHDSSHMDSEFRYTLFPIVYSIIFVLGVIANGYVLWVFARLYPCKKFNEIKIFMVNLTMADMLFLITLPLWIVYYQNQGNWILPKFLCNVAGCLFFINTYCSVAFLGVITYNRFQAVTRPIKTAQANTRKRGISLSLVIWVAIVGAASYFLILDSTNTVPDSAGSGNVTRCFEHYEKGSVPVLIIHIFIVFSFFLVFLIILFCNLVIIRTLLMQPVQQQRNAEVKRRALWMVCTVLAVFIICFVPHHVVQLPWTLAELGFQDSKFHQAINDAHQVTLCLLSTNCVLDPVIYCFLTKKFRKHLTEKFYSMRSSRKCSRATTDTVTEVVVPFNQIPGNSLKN
Sequence of C-C chemokine receptor type 1 (Homo sapiens) (P32246 whole entry): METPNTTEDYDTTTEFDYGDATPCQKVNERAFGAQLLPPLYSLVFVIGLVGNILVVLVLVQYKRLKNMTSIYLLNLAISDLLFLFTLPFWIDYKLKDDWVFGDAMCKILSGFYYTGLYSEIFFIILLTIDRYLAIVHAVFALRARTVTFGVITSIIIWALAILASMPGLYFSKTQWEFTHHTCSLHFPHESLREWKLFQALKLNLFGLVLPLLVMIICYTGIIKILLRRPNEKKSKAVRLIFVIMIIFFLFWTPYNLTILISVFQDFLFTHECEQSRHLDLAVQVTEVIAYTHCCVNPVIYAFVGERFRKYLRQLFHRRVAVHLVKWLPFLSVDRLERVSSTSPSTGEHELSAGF
Sequence of B2 bradykinin receptor (Homo sapiens) (P30411 whole entry): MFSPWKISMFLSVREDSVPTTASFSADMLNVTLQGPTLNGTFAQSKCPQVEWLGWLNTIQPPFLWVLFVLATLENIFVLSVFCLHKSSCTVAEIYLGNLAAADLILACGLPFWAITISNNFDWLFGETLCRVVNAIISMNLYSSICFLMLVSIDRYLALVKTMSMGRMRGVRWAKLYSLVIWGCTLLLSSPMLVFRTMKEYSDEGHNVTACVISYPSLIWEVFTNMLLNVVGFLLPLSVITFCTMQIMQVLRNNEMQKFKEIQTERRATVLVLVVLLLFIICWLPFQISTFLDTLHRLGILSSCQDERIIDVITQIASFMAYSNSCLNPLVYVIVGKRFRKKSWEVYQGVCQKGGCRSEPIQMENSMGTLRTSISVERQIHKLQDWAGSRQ

Question: Which inhibition [1] does the source give for `COc1ccc(CNC(=O)c2cc(-c3cc(Cl)cc(Cl)c3)cnc2-c2cccnc2)cc1OC` here?
Answer: 5%

Question: What about the inhibition [2] of the same compound?
Answer: 21%

Question: What about the inhibition [3] of the same compound?
Answer: -3%

Question: And the inhibition [4]?
Answer: 23%

Question: What about the inhibition [5] of the same compound?
Answer: 2%

Question: And the inhibition [6]?
Answer: 31%

Question: And the inhibition [7]?
Answer: 18%

Question: What about the inhibition [8] of the same compound?
Answer: 19%

Question: What about the inhibition [9] of the same compound?
Answer: -10%

Question: What about the inhibition [10] of the same compound?
Answer: 0%

Question: And the Activity [11]?
Answer: Active

Question: And the inhibition [12]?
Answer: 7%

Question: And the inhibition [13]?
Answer: -1%
